Published values of several laboratories.
Compare with care: the assays were run in different laboratories.
Target: Tyrosine-protein kinase FRK (FRK, Homo sapiens, UniProt P42685)

Compound	read-out	mode	method	concentration	endpoint	value
O=C(Nc1cnn(-c2csc(C(=O)NC3COC3)c2)c1)Nc1ccccc1Cl	enzyme activity	inhibitor	–	5 µM	remaining activity	97.4%
CC(=O)N1CCC(c2ccc(C(=O)NC3=NCCN3)cc2C(F)(F)F)CC1	cell-free assay	–	competition with immobilised ligand	1 µM	remaining binding	97%
CC/C(=N\NC(=O)NCc1cccc(O)c1)c1ccc(O)c(C)c1O	enzyme activity	inhibitor	–	0.1 µM	inhibition	0.5%
O=C1CCc2cc(Nc3cc(OC4CCOCC4)c([N+](=O)[O-])cc3Cl)ccc2N1	cell-free assay	–	competition with immobilised ligand	1 µM	remaining binding	73%
COc1cc2ncnc(Nc3ccc(Oc4ccccc4)c(C)c3C)c2cc1OC	enzyme activity	inhibitor	–	1 µM	inhibition	20%
CCN(CC)CCNC(=O)c1c(C)[nH]c(/C=C2\C(=O)Nc3ccc(Cl)cc32)c1C	enzyme activity	inhibitor	–	0.5 µM	remaining activity	59.3%
CCCOc1ccc([C@@H]2[C@@H](C(=O)O)[C@H](c3ccc4c(c3)OCO4)CN2CC(=O)Nc2c(CC)cccc2CC)cc1	cell-free assay	–	competition with immobilised ligand	1 µM	remaining binding	89%
CCN(CC)CCNC(=O)c1c(C)[nH]c(/C=C2\C(=O)Nc3ccc(F)cc32)c1C	enzyme activity	inhibitor	–	0.3 µM	inhibition	47%
COc1cc(-c2cn(C3CCc4c(F)cccc4N(CC(F)(F)F)C3=O)nn2)ccc1-n1cnc(C)c1 (stereo not shown)	cell-free assay	–	competition with immobilised ligand	1 µM	remaining binding	100%
O=C1NC(=O)c2cc(Nc3ccc(F)cc3)c(Nc3ccc(F)cc3)cc21	cell-free assay	–	–	0.5 µM	remaining signal	97.2%
CCN(CC)c1ccc(C2=NNC(=O)CC2C)cc1[N+](=O)[O-] (stereo not shown)	enzyme activity	inhibitor	–	10 µM	remaining activity	83%
O=C(Nc1cnn(-c2csc(C(=O)NC3COC3)c2)c1)Nc1c(F)cccc1Cl	enzyme activity	inhibitor	–	5 µM	remaining activity	95.6%
CN([C@@H]1CCc2c(CC(=O)O)c3cc(S(C)(=O)=O)ccc3n2C1)S(=O)(=O)c1ccc(F)cc1	cell-free assay	–	competition with immobilised ligand	1 µM	remaining binding	100%
N#CCCc1ccc2c(c1)-c1[nH]c3ccc([N+](=O)[O-])cc3c1CC(=O)N2	cell-free assay	–	–	0.5 µM	remaining signal	92.7%
CN1CC(Oc2cnc(C#N)cc2-c2ccn3nc(NC(=O)C4CC4)cc3c2)C1	enzyme activity	inhibitor	–	1 µM	inhibition	0%
CC(C)(O)[C@H]1CC[C@H](Nc2ccc3ncc(-c4cccc(C(F)(F)F)c4)n3n2)CC1	enzyme activity	inhibitor	–	1 µM	remaining activity	57.7%
O=C1Nc2ccc(Cl)cc2C1=Cc1cc(Cl)c(O)c(Cl)c1	cell-free assay	–	–	0.5 µM	remaining signal	70.3%
CCCOc1ccc(OC)c(F)c1C(=O)c1ccc(C(=O)N[C@@H]2CNC[C@H]2NC(=O)c2ccc3[nH]ncc3c2)cc1	enzyme activity	inhibitor	–	10 µM	remaining activity	96%
Cc1c(C(=O)O)cc(-c2ccc(C3CCNCC3)cc2)c2ccc(-c3ccc(C(F)(F)F)cc3)cc12	cell-free assay	–	competition with immobilised ligand	1 µM	remaining binding	100%
CC(C)(C)c1nc2c(s1)c1nc(N)ncc1c1ccc(NS(=O)(=O)c3c(F)cccc3F)c(F)c12	enzyme activity	inhibitor	radiometric	1 µM	remaining activity	103%
Cc1cc(NC(=O)c2cccc3cc(-c4cccc5[nH]nc(N)c45)ccc23)ccc1F	enzyme activity	inhibitor	–	0.1 µM	activity vs control	67%
C[C@@H]1CN(c2cc(-c3n[nH]c4ccc(OC5(C)CC5)cc34)ncn2)C[C@H](C)O1	cell-free assay	–	competition with immobilised ligand	0.1 µM	remaining binding	100%
